High-throughput results: PubChem BioAssay, Broad Institute
KDM4C inh: blocks human GASC-1 (KDM4C) demethylase activity | Q9H3R0 | GST-KDM4C 2-372, H3K9me3 peptide, LANCE TR-FRET | inhibition, % at 12.5 µM | actives 0.15% (n = 96,000) | AID 720574;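 active = mean replicate inhibition above about 25%, with at least 55% of replicates also reaching it, limit read from the data, passing the limit was not always enough; inconclusive = only one of those two conditions met; inactive = neither condition met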
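Material: GST-tagged GASC-1 (JMJD2C) catalytic fragment, aa 2-372. Input: enzyme final amount 10 nM. Medium: HEPES buffer, pH 7.5, plus ascorbate. Reagent: H3K9me3 peptide substrate, Fe(II), 2-oxoglutarate. Doses: single dose. Times: reaction 30 min RT, detection step 1 h RT. Measured by: LANCE TR-FRET. Evaluation: Fall in 671/618 emission ratio as inhibition.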
T cruzi growth-1: T. cruzi proliferation inhibition | T. cruzi beta-gal in NIH3T3, GalScreen luminescence, 90 h | inhibition, % at 8.34 µM | actives 5.9% (n = 77,000) | AID 624255;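 active = mean inhibition above about 93%, with at least 55% of replicates each passing it, limit read from the data, passing the limit was not always enough; inconclusive = only one of those two conditions holds; inactive = neither condition holds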
IDH1 R132H inh: blocks human IDH1 R132H reductase activity. O75874. diaphorase/resazurin fluorescence, 60 min. inhibition, % at 10 µM. actives 0.18% (n = 70,000). AID 624101; in the data active = inhibition above about 34%; inconclusive = no clear call, values can overlap the other calls; inactive = below about 11%;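 note: 0% = DMSO and 100% = no enzyme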
Target sequence (O75874 whole entry R132H): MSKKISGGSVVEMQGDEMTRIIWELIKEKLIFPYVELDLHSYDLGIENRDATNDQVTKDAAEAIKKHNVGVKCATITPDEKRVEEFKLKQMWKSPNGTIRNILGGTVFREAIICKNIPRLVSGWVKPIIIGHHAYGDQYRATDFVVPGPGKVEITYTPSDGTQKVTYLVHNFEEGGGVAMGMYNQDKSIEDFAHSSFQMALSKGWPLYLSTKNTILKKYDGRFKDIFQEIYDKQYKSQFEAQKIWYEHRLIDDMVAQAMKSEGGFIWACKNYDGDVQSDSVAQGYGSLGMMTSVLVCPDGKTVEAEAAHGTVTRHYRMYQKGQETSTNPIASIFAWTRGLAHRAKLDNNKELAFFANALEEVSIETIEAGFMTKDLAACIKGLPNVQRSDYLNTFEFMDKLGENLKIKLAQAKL
T cruzi growth-2: blocks T. cruzi growth in NIH3T3 host cells | shares compounds with T cruzi growth-1 | T. cruzi beta-gal in NIH3T3, GalScreen luminescence, 90 h | inhibition, % at 8.35 µM | actives 72% (n = 5,600) | AID 651739;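 active = mean replicate inhibition above about 95% and at least 55% of replicates individually reaching it, limit read from the data; inconclusive = only one of the two criteria is met; inactive = neither criterion is met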
T cruzi growth-3: blocks T. cruzi growth in NIH3T3 host cells. shares compounds with T cruzi growth-1. T. cruzi beta-gal in NIH3T3, GalScreen luminescence, 90 h. inhibition, % at 2.09 µM. actives 21% (n = 5,600). AID 651740;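 active = mean inhibition above about 95%, with at least 55% of replicates also reaching it, limit read from the data; inconclusive = meets just one of the two conditions; inactive = meets neither condition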;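 note: plate controls were neutral control median for no effect and positive control median for full effect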
NIH3T3 tox: NIH/3T3 (mouse) viability loss; shares compounds with T cruzi growth-1; NIH/3T3 viability, CellTiter-Glo ATP luminescence, 90 h; cytotoxicity (signal decrease), % at 8.35 µM; actives 14% (n = 5,600); AID 651742;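 active = mean signal decrease across replicates above about 35% based on untreated-well scatter, with enough replicates individually passing, limit read from the data; inconclusive = no rule stated though some were filed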;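 note: 0% = median of neutral control wells and 100% = median of positive control wells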
3T3 cytotox 2: kills mouse NIH/3T3 fibroblasts | shares compounds with T cruzi growth-1 | NIH/3T3 viability, CellTiter-Glo ATP luminescence, 90 h | inhibition, % at 24.9 µM | actives 56% (n = 5,600);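 active = mean loss of cell viability signal at or above a set limit, and enough replicates individually reaching it; inconclusive = meets only the mean limit or only the replicate share; inactive = meets neither condition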;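 note: 0% = median of neutral control wells and 100% = median of positive control wells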
Starred values were filed as active, the others as inactive. The full list was thinned out, with hits kept by preference.

Screening CCCC#Cc1ccc2c(c1)O[C@@H](CN(C)C(=O)c1ccncc1)[C@@H](C)CN([C@H](C)CO)S2(=O)=O returned KDM4C inh -2.5, T cruzi growth-1 109.7*, IDH1 R132H inh -4.5, T cruzi growth-2 97.1*, T cruzi growth-3 71.1, NIH3T3 tox 8.0 and 3T3 cytotox 2 36.5*.
`C[C@@H]1CN([C@@H](C)CO)C(=O)c2cc(NC(=O)Nc3ccc(F)cc3)ccc2O[C@@H](C)CCCCO[C@H]1CN(C)S(=O)(=O)c1ccccc1` gave KDM4C inh -0.5, T cruzi growth-1 105.9*, T cruzi growth-2 111.5*, T cruzi growth-3 -48.9, NIH3T3 tox 13.7 and 3T3 cytotox 2 5.0.
c1ccc(-c2noc(CSc3nnc(C4CC4)n3-c3ccccc3)n2)cc1 was read as IDH1 R132H inh 0.3.
`CCn1c(SCC(=O)Nc2ccc(C(N)=O)cc2)nnc1-c1ccc(F)cc1` gave IDH1 R132H inh 0.2.
`O=S(=O)(c1cccs1)N1CCCCN2[C@H](CO)[C@H](c3ccc(-c4ccccc4)cc3)[C@@H]2C1` gave KDM4C inh -2.2, T cruzi growth-1 inconclusive, T cruzi growth-2 107.0*, T cruzi growth-3 81.1, NIH3T3 tox 15.5 and 3T3 cytotox 2 2.0.
For O=C(C[C@H]1CC[C@@H]2[C@H](COC[C@@H](O)CN2C(=O)Nc2ccc(Cl)c(Cl)c2)O1)NCc1ccncc1 the results were KDM4C inh -2.6, T cruzi growth-1 110.6*, T cruzi growth-2 69.4, T cruzi growth-3 0.5, NIH3T3 tox -1.2 and 3T3 cytotox 2 10.0.
Screening Cc1ccc(-c2ccc([C@H]3[C@H](CO)N4CCCCN(C(=O)Nc5cccc(F)c5)C[C@@H]34)cc2)cc1 returned KDM4C inh 0.6, T cruzi growth-1 105.7*, T cruzi growth-2 99.5*, T cruzi growth-3 inconclusive, NIH3T3 tox 118.0* and 3T3 cytotox 2 105.3*.
`C[C@H](O)C#Cc1ccc([C@H]2[C@H]3CN(C(=O)c4ccncc4)CCCCN3[C@H]2CO)cc1` gave KDM4C inh 0.8, T cruzi growth-1 100.9*, T cruzi growth-2 -4.2, T cruzi growth-3 1.0, NIH3T3 tox -9.4 and 3T3 cytotox 2 10.9.
Screening O=C(NCCc1ccccc1)[C@H]1[C@H](CO)[C@H]2Cn3c(cccc3=O)[C@@H]1N2C(=O)C1CCCC1 returned KDM4C inh -0.6 and T cruzi growth-1 78.9.
For Cc1ccc(C)c(NC(=O)C(C)N(c2ccc(C)c(C)c2)S(C)(=O)=O)c1 (stereo not given) the results were IDH1 R132H inh 0.0.
O=C(CN1CCOCC1)N1CCCCN2[C@H](C1)[C@H](c1ccc(/C=C/c3ccccc3)cc1)[C@@H]2CO was read as KDM4C inh -1.4 and T cruzi growth-1 6.7.
`C[C@H](CO)N1C[C@H](C)[C@H](CN(C)Cc2ccccc2)Oc2cc(C3=CCCCC3)ccc2S1(=O)=O` gave KDM4C inh -1.4, T cruzi growth-1 inconclusive, IDH1 R132H inh -2.1, T cruzi growth-2 100.4*, T cruzi growth-3 70.6, NIH3T3 tox 0.3 and 3T3 cytotox 2 102.6*.
Screening C[C@@H]1CN([C@@H](C)CO)C(=O)c2cc(NS(=O)(=O)c3ccc(F)cc3)ccc2O[C@@H](C)CCCCO[C@@H]1CN(C)Cc1ccccc1 returned KDM4C inh -0.2, T cruzi growth-1 104.9*, IDH1 R132H inh -1.1, T cruzi growth-2 99.2*, T cruzi growth-3 81.7, NIH3T3 tox 19.9 and 3T3 cytotox 2 106.9*.
Screening C[C@H](CO)N1C[C@H](C)[C@H](CN(C)Cc2ccccc2)OCc2ccccc2-c2ccccc2C1=O returned KDM4C inh -0.7, T cruzi growth-1 31.5 and IDH1 R132H inh -1.8.
For Cc1ccc(Nc2nc(N)nc(COc3cccc4cccnc34)n2)cc1 the results were IDH1 R132H inh -0.6.
For Cc1ccc(C)c(NC(=O)C(C)n2nc(C)c([N+](=O)[O-])c2C)c1 (stereo not given) the results were IDH1 R132H inh 0.0.
Screening O=C(C[C@@H]1C[C@@H]2c3cc(NC(=O)C4CCOCC4)ccc3O[C@@H]2[C@@H](CO)O1)NCc1ccc(Oc2ccccc2)cc1 returned KDM4C inh -1.2, T cruzi growth-1 30.7 and IDH1 R132H inh 1.1.
`O=C(CCCCCCC(=O)Nc1ccccc1O)N/N=C/c1cccc(C(=O)O)c1` gave IDH1 R132H inh 1.2.
Screening C[C@@H]1CN([C@H](C)CO)C(=O)c2cc(NC(=O)Nc3ccccc3)ccc2O[C@@H](C)CCCCO[C@H]1CN(C)Cc1ccc(Cl)c(Cl)c1 returned KDM4C inh -0.1 and T cruzi growth-1 67.8.
C[C@H](CO)N1C[C@H](C)[C@H](CN(C)Cc2ccc(C(F)(F)F)cc2)Oc2ccc(NC(=O)Cc3cn(C)c4ccccc34)cc2C1=O was read as KDM4C inh -0.9, T cruzi growth-1 101.2 and IDH1 R132H inh -1.7.
`Cc1ccc(S(=O)(=O)Nc2ccc3c(c2)CC(=O)N([C@H](C)CO)C[C@@H](C)[C@H](CN(C)Cc2ccc4c(c2)OCO4)O3)cc1` gave KDM4C inh -0.8, T cruzi growth-1 103.9*, IDH1 R132H inh -1.1, T cruzi growth-2 105.9*, T cruzi growth-3 54.8, NIH3T3 tox 14.2 and 3T3 cytotox 2 25.4*.
COc1cccc(-c2ccc3c(c2)O[C@H](CN(C)C(=O)c2ccccc2F)[C@@H](C)CN([C@H](C)CO)S3(=O)=O)c1 was read as KDM4C inh -0.4 and IDH1 R132H inh 0.4.
COc1ccccc1C#Cc1ccc2c(c1)O[C@@H](CN(C)Cc1ccncc1)[C@H](C)CN([C@H](C)CO)S2(=O)=O was read as KDM4C inh 1.0, T cruzi growth-1 121.4*, IDH1 R132H inh 0.2, T cruzi growth-2 96.3*, T cruzi growth-3 97.0*, NIH3T3 tox 82.6* and 3T3 cytotox 2 105.1*.
COc1ccc(S(=O)(=O)Nc2ccc3c(c2)CC(=O)N([C@@H](C)CO)C[C@@H](C)[C@@H](CN(C)Cc2ccccc2)O3)cc1 was read as T cruzi growth-1 74.3.
For CCCN1C[C@H](C)[C@@H](OC)CN(C)C(=O)c2ccc(NS(=O)(=O)c3cn(C)cn3)cc2OC[C@H]1C the results were KDM4C inh 0.2, T cruzi growth-1 105.1*, IDH1 R132H inh -0.1, T cruzi growth-2 -4.9, T cruzi growth-3 -22.3, NIH3T3 tox 2.6 and 3T3 cytotox 2 -2.8.
For CCS(=O)(=O)N1CCCCN2[C@H](CO)[C@@H](c3ccc(-c4ccccc4)cc3)[C@@H]2C1 the results were KDM4C inh -2.4 and T cruzi growth-1 62.6.
Screening COc1cccc(S(=O)(=O)N(C)C[C@@H]2Oc3ncc(C#Cc4ccc(OC)c(OC)c4)cc3C(=O)N([C@H](C)CO)C[C@@H]2C)c1 returned KDM4C inh -3.5, T cruzi growth-1 60.4 and IDH1 R132H inh 1.0.
COc1ccccc1C1CC(c2ccc(C)cc2)=NN1C(=O)CCC(=O)O (stereo not given) was read as IDH1 R132H inh 0.7.
`COc1cc(Cc2nnc(C(=O)NC(C)C)o2)cc(OC)c1OC` gave IDH1 R132H inh -0.3.
